The results in this text go back to ChEMBL document CHEMBL1157314, “Antibacterial, partially acetylated oligorhamnosides from Cleistopholis patens” (2006).

Values after ≈ are worked out from the molar mass of the structure shown.

Format in all cases: functional
Assay [1] deals with Staphylococcus aureus. Description: Antibacterial activity against methicillin-resistant Staphylococcus aureus ATCC 33591 after 24 hrs by broth microdilution method. To be noted: ATCC 33591, 24 h. The method, boiled down: (§1)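 Broth microdilution following NCCLS M7-A6 (2003), with inoculum at the recommended densities. Isolates were placed into panel wells with an autoinoculator and grown in cation-adjusted Mueller-Hinton broth at 35°C in ambient air for overnight to 24 h. Panels were read by eye, and the MIC was taken as no visible growth.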
For orientation: Broth dilution looks for growth in wells or tubes with falling amounts of substance.

Assay [2] concerns Staphylococcus aureus. Nature of the assay: Antibacterial activity against methicillin-resistant Staphylococcus aureus 78-13607A after 24 hrs by broth microdilution method. The method, boiled down:
as §1

Assay [3] concerns Streptococcus. Nature of the assay: Antibacterial activity against erythromycin and clindamycin-resistant beta-haemolytic sStreptococcus 91-526D isolate after 24 hrs by broth microdilution method. An outline of the steps:
as §1

Assay [4] concerns Enterococcus faecalis. Nature of the assay: Antibacterial activity against gentamycin and streptomycin-resistant Enterococcus faecalis 39-11D isolate after 24 hrs by broth microdilution method. An outline of the steps:
as §1

Assay [5] concerns Bacillus sp. Nature of the assay: Antibacterial activity against erythromycin-resistant Bacillus sp. 32-2406A isolate after 24 hrs by broth microdilution method. To be noted: Bacillus sp. (in: firmicutes). An outline of the steps: as §1
Assay [6] deals with Staphylococcus. Description: Antibacterial activity against mupirocin-resistant coagulase negative Staphylococcus 63-18A isolate after 24 hrs by broth microdilution method. An outline of the steps:
as §1

Assay [7] concerns Bacillus sp. Description: Antibacterial activity against tetracycline-resistant Bacillus sp. 107-1461D isolate after 24 hrs by broth microdilution method. The following applies: Bacillus sp. (in: firmicutes). The method, boiled down:
as §1

Assay [8] deals with Corynebacterium jeikeium. Nature of the assay: Antibacterial activity against Corynebacterium jeikeium 15-196A isolate after 24 hrs by broth microdilution method. An outline of the steps:
(§2)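 Broth microdilution following NCCLS M7-A6 (2003) inocula; isolates transferred aseptically into panel wells with an autoinoculator; cation-adjusted Mueller-Hinton broth; incubated overnight to 24 h at 35°C in ambient air; panels read by eye, MIC taken as lowest concentration with no visible growth.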

In assay [9] the test system is Streptococcus. Nature of the assay: Antibacterial activity against mupirocin-resistant viridans group sStreptococcus 32-2395A isolate after 24 hrs by broth microdilution method. The method, boiled down:
as §1

Assay [10] concerns Enterococcus faecalis. Nature of the assay: Antibacterial activity against vancomycin-resistant Enterococcus faecalis 48-22D isolate with vanA phenotype after 24 hrs by broth microdilution method. The method, boiled down:
as §1

The test system of assay [11] is Pseudomonas aeruginosa. Nature of the assay: Antibacterial activity against sPseudomonas aeruginosa ATCC 27853 after 24 hrs by broth microdilution method. To be noted: ATCC 27853, 24 h. An outline of the steps: as §2
Assay [12] has as its system Staphylococcus haemolyticus. Nature of the assay: Antibacterial activity against oxacillin-resistant Staphylococcus haemolyticus 107-1240C isolate after 24 hrs by broth microdilution method. The method, boiled down: as §1
The subject of assay [13] is Streptococcus pneumoniae. Nature of the assay: Antibacterial activity against multidrug resistant Streptococcus pneumoniae 68-2307B isolate after 24 hrs by broth microdilution method. An outline of the steps:
as §1

Assay [14] deals with Bacillus sp. Description: Antibacterial activity against trimethoprim/sulfamethaxazole-resistant Bacillus sp. 67-1057A isolate after 24 hrs by broth microdilution method. To be noted: Bacillus sp. (in: firmicutes). An outline of the steps:
as §1

Assay [15] concerns Staphylococcus. Nature of the assay: Antibacterial activity against quinupristin/dalfopristin-resistant coagulase negative Staphylococcus 90-10840A isolate after 24 hrs by broth microdilution method. An outline of the steps:
as §1

For assay [16], the system named is Streptococcus pneumoniae. Description: Antibacterial activity against penicillin-resistant Streptococcus pneumoniae 33-50B isolate after 24 hrs by broth microdilution method. An outline of the steps:
as §1

For assay [17], the system named is Streptococcus pneumoniae. Nature of the assay: Antibacterial activity against erythromycin and clindamycin-resistant Streptococcus pneumoniae 4-38B isolate after 24 hrs by broth microdilution method. An outline of the steps:
as §1

Assay [18] relates to Enterococcus faecalis. Nature of the assay: Antibacterial activity against ampicillin and vancomycin-susceptible Enterococcus faecalis ATCC 29212 after 24 hrs by broth microdilution method. The following applies: ATCC 29212, 24 h. An outline of the steps: as §1
The test system of assay [19] is Streptococcus. Nature of the assay: Antibacterial activity against linezolid-resistant viridans group Streptococcus 27-2832A isolate after 24 hrs by broth microdilution method. An outline of the steps: as §1
Assay [20] has as its system Streptococcus. Description: Antibacterial activity against levofloxacin-resistant beta-haemolytic sStreptococcus 19-756A isolate after 24 hrs by broth microdilution method. The method, boiled down: as §1
The subject of assay [21] is Streptococcus pyogenes. Description: Antibacterial activity against erythromycin-resistant Streptococcus pyogenes 91-8747 isolate after 24 hrs by broth microdilution method. The method, boiled down: as §1
In assay [22] the test system is Streptococcus pneumoniae. Description: Antibacterial activity against penicillin-intermediate resistant Streptococcus pneumoniae ATCC 49619 after 24 hrs by broth microdilution method. To be noted: ATCC 49619, 24 h. The method, boiled down: as §1
Assay [23] has as its system Streptococcus. Description: Antibacterial activity against multidrug-resistant viridans group Streptococcus 58-1602D isolate after 24 hrs by broth microdilution method. The method, boiled down:
as §1

Assay [24] has as its system Staphylococcus. Description: Antibacterial activity against coagulase negative linezolid-resistant Staphylococcus 82-1645A isolate after 24 hrs by broth microdilution method. The method, boiled down:
as §1

Assay [25] relates to Streptococcus pneumoniae. Description: Antibacterial activity against erythromycin-resistant and clindamycin-susceptible Streptococcus pneumoniae 35-405B isolate after 24 hrs by broth microdilution method. The method, boiled down:
as §1

Assay [26] concerns Streptococcus pneumoniae. Description: Antibacterial activity against levofloxacin-resistant Streptococcus pneumoniae 2-2784A isolate after 24 hrs by broth microdilution method. The method, boiled down: as §1
For assay [27], the system named is Streptococcus mitis. Nature of the assay: Antibacterial activity against penicillin-resistant Streptococcus mitis 61-2900C isolate after 24 hrs by broth microdilution method. The method, boiled down: as §1
The subject of assay [28] is Streptococcus. Nature of the assay: Antibacterial activity against levafloxacin-resistant viridans group Streptococcus 107-6380A isolate after 24 hrs by broth microdilution method. The method, boiled down:
as §1

In assay [29] the test system is Escherichia coli. Description: Antibacterial activity against sEscherichia coli ATCC 25922 after 24 hrs by broth microdilution method. The following applies: ATCC 25922, 24 h. An outline of the steps: as §2
Assay [30] concerns Streptococcus. Description: Antibacterial activity against erythromycin-resistant and clindamycin-susceptible beta-haemolytic sStreptococcus 109-820D isolate after 24 hrs by broth microdilution method. The method, boiled down:
as §1

The test system of assay [31] is Enterococcus faecalis. Nature of the assay: Antibacterial activity against linezolid-resistant Enterococcus faecalis 15-5341 isolate after 24 hrs by broth microdilution method. An outline of the steps: as §1
The subject of assay [32] is Enterococcus faecalis. Description: Antibacterial activity against vancomycin-resistant Enterococcus faecalis 82-876D with vanB phenotype isolate after 24 hrs by broth microdilution method. The method, boiled down:
as §1

Regarding `CN(C)[C@@H]1C(O)=C(C(N)=O)C(=O)[C@@]2(O)C(O)=C3C(=O)c4c(O)cccc4[C@@](C)(O)[C@H]3C[C@@H]12` [TETRACYCLINE], the minimum inhibitory concentration (MIC) – broadly, the least concentration at which growth counts as inhibited – in assay [1] was > 8 µg/mL; in [2], ≤ 16 µg/mL.
For `CO[C@H]1/C=C/O[C@@]2(C)Oc3c(C)c(O)c4c(O)c(c(/C=N/N5CCN(C)CC5)c(O)c4c3C2=O)NC(=O)/C(C)=C\C=C\[C@H](C)[C@H](O)[C@@H](C)[C@@H](O)[C@@H](C)[C@H](OC(C)=O)[C@@H]1C` [RIFAMPIN], in that order: ≤ 0.25 µg/mL and ≤ 0.25 µg/mL.
As to `CN[C@H](CC(C)C)C(=O)N[C@H]1C(=O)N[C@@H](CC(N)=O)C(=O)N[C@H]2C(=O)N[C@H]3C(=O)N[C@H](C(=O)N[C@H](C(=O)O)c4cc(O)cc(O)c4-c4cc3ccc4O)[C@H](O)c3ccc(c(Cl)c3)Oc3cc2cc(c3O[C@@H]2O[C@H](CO)[C@@H](O)[C@H](O)[C@H]2O[C@H]2C[C@](C)(N)[C@H](O)[C@H](C)O2)Oc2ccc(cc2Cl)[C@H]1O` [VANCOMYCIN], the MIC amounted to 0.5 µg/mL (≈ 0.345 µM) in [3]; 0.5 µg/mL (≈ 0.345 µM) in [4]; 0.5 µg/mL (≈ 0.345 µM) in [5]; 0.5 µg/mL (≈ 0.345 µM) in assay [6]; 0.5 µg/mL (≈ 0.345 µM) in [7]; 1 µg/mL (≈ 0.69 µM) in assay [8]. For the same compound, the MIC in assay [9] was found to be 0.5 µg/mL (≈ 0.345 µM); in assay [10] it was 0.5 µg/mL (≈ 0.345 µM); in assay [11], 1 µg/mL (≈ 0.69 µM); in assay [12], 1 µg/mL (≈ 0.69 µM); in assay [13] it was 0.5 µg/mL (≈ 0.345 µM); in assay [14] it was 0.5 µg/mL (≈ 0.345 µM). Besides, the MIC in assay [15] stood at 0.5 µg/mL (≈ 0.345 µM); in [16] it was 1 µg/mL (≈ 0.69 µM); in assay [17], 0.5 µg/mL (≈ 0.345 µM); in assay [18], 1 µg/mL (≈ 0.69 µM); in assay [19] it was 0.5 µg/mL (≈ 0.345 µM); in [20], 0.5 µg/mL (≈ 0.345 µM). In addition, the MIC in assay [21] was found to be 1 µg/mL (≈ 0.69 µM); in [22] it was 1 µg/mL (≈ 0.69 µM); in [23] it was 0.5 µg/mL (≈ 0.345 µM); in [24] it was 0.5 µg/mL (≈ 0.345 µM); in assay [25], 0.5 µg/mL (≈ 0.345 µM); in [26], 0.5 µg/mL (≈ 0.345 µM). Also, the MIC was 1 µg/mL (≈ 0.69 µM) in assay [27]; 0.5 µg/mL (≈ 0.345 µM) in assay [28]; 1 µg/mL (≈ 0.69 µM) in assay [29]; 0.5 µg/mL (≈ 0.345 µM) in [30]; 0.5 µg/mL (≈ 0.345 µM) in [31]; 0.5 µg/mL (≈ 0.345 µM) in [32].
